CHO parental Ca: ATP-evoked calcium signal inhibitors, parental CHO, primary screen, counter-screen for OX1R antagonist project, cell-based, fluorescence, Fluo-8 calcium dye; parental CHO-K1, ATP-induced calcium, Fluo-8 fluorescence; inhibition, % at 5.6 µM; hit rate 0.63% among 330,000;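 active = inhibition above that plate's mean sample inhibition plus 3 SD, cut at about 26% in these data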;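 note: 0% = ATP-challenged DMSO wells and 100% = DMSO wells without ATP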
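Assay system – parental CHO cells · Reagent – ATP stimulus · Detection – intracellular calcium via Fluo-8 no-wash fluorescent dye · Evaluation – percent inhibition of ATP-evoked calcium rise, normalized to controls · Controls – ATP wells versus no-ATP DMSO wells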
GPR7 antagonist: GPR7 receptor antagonists, primary screen, cell-based, fluorescence, single concentration. inhibition, % at 4.4 µM. hit rate 1.1% among 290,000. GPR7-expressing cells, fluorescence antagonist assay; in the data active = inhibition above about 16%, passing the limit was not always enough;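 note: cells stimulated with the agonist NPW; 0% = agonist with vehicle and 100% = vehicle without agonist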
OX1R antag-1: OX1R (HCRTR1) antagonists, primary screen, fluorescence, CHO/OX1R cells, Fluo-8 calcium, orexin A | Orexin/Hypocretin receptor type 1 (Homo sapiens), O43613 | Fluo-8 calcium fluorescence | inhibition, % at 5 µM | hit rate 0.43% among 330,000 | AID 434989, 2010;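 active = inhibition above its plate's threshold, mean inhibition of all tested compounds on the plate plus 3 SD, cut at about 37% in these data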;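 note: 0% = orexin A challenge wells and 100% = SB-334867-A antagonist wells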
Target sequence (O43613 whole entry, looked up): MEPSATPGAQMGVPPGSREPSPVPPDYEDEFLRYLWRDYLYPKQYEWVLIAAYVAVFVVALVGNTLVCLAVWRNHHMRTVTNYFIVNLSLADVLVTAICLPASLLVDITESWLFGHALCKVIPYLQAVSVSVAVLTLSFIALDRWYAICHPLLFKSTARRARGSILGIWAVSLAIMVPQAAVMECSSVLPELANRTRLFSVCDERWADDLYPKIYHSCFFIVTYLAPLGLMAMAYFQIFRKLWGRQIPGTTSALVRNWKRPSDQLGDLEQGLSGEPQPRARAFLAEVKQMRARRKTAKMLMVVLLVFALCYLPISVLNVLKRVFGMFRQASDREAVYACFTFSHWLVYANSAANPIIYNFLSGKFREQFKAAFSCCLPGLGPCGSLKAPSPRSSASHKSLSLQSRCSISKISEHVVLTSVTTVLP
GalR3 antagonist: GalR3 antagonists in HEK293 cells, primary screen, cell-based, fluorescence readout. Galanin receptor type 3 (Homo sapiens), O60755. HEK293 GalR3-CNG cAMP membrane potential fluorescence; galR3 body fused to GalR1 C-terminus. inhibition, % at 3 µM. hit rate 0.44% among 360,000. AID 651719, 2012;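 active = inhibition above the screen-wide average plus 3 SD, cut at about 13% in these data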;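 note: forskolin and galanin both at EC90 stimulate the cells; cAMP rise reported by CNG channel membrane potential dye signal; 0% = forskolin plus galanin with DMSO and 100% = forskolin alone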
OX1R antag-2: antagonists of human orexin 1 receptor (OX1R). AID 485270, 2010. Orexin/Hypocretin receptor type 1 (Homo sapiens), O43613. OX1R-expressing cells, FRET antagonist read-out. inhibition, % at 6.6 µM. hit rate 1.8% among 330,000; in the data active = inhibition mostly above about 38%, no sharp cut-off; inactive = mostly below about 40%;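 note: 0% = agonist challenge alone and 100% = reference antagonist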
Active calls of the source: *; x = no result given. An excerpt weighted towards active compounds, which were near 3.1% of everything screened.

SMILES	CHO parental Ca	GPR7 antagonist	OX1R antag-1	GalR3 antagonist	OX1R antag-2
CCOCCCn1c(=NC(C)=O)c(C(=O)OCC)cc2c(=O)n3ccccc3nc21	-2.5	-4.3	-7.4	-6.6	58.6*
O=C(CNC(=O)c1cccc(Cl)c1)NCCCSc1ccccc1	-27.4	x	-13.2	-0.7	27.1
Cc1ccc2nc3c(cc(C(=O)NC4CCCC4)c(=N)n3CCCn3ccnc3)c(=O)n2c1	-6.5	-10.7	-1.2	x	83.8*
C[C@@H]1CN([C@H](C)CO)C(=O)CCCn2cc(nn2)CO[C@H]1CN(C)C(=O)c1ccccc1	x	x	x	-5.3	x
CCOC(=O)c1c(NC(=O)CSc2nnc(-c3c[nH]c4ccccc34)n2CCOC)sc2c1CCCC2	2.5	1.4	12.2	x	40.7*
Cc1cccc(-n2c(SCC(=O)N3CCCC3)nc3n[nH]c(C)c3c2=N)c1	-27.6	-15.7	12.2	-4.1	35.6*
O=C(NC(=S)NCCC1=CCCCC1)c1ccccc1Br	-11.7	-8.4	-10.0	-3.7	65.1*
Fc1ccc(CNCc2ccccc2Cl)cc1	6.6	19.1*	-2.6	-3.6	8.3
CC(C)(C)CC(=O)Nc1nnc(C(F)(F)F)s1	-7.6	-14.9	-11.4	-1.0	3.4
O=C(CN(c1ccc(Cl)c(Cl)c1)S(=O)(=O)c1ccccc1)N1CCc2ccccc2C1	-14.0	-8.8	39.8	0.8	73.7*
CC(=O)c1ccc(N(CC(=O)NC2CCCC2)C(=O)c2csnn2)cc1	6.3	-4.2	5.7	-5.8	12.5
Cc1nc(SCc2nc3ccc(F)cc3[nH]2)c2oc3ccccc3c2n1	-28.9	x	-29.2	2.2	32.8
COc1ccc(C(=O)c2ccc(N(C)C)cc2)c2ccccc12	32.8*	12.7	58.2*	-5.5	21.6
Cc1[nH]c(=O)[nH]c(=O)c1S(=O)(=O)N1c2ccc(F)cc2CCC1C (stereo not given)	6.8	-1.3	4.4	-7.8	3.7
CC1(C)CC(=O)C=C(c2ccc(-c3ccccc3)cc2)C1=O	x	x	x	0.2	x
FC(F)Sc1ccc(NC(=S)NC(c2ccccc2)c2ccccc2)cc1	39.3*	1.6	23.3	-10.2	40.8*
Oc1[nH]c2ccc(Br)cc2c1N=Nc1ccc(F)cc1	-8.6	-20.9	-31.1	-10.5	3.0
Cc1ccccc1CN1[C@@H](CC2CCCCC2)COCCS1(=O)=O	-31.7	-1.9	-32.6	-4.7	68.4*
O=C(Cn1ncc2c1-c1ccccc1OC2)N(Cc1ccco1)C1CCCCC1	-13.3	-0.6	-10.3	x	37.0*
Cc1cccc(N2CCN(C(=O)CN3C(=O)NC4(CCCCCC4)C3=O)CC2)c1C	x	x	x	-2.2	x
NC(=O)c1ccc(/C=N/O)[n+](Cc2ccccc2)c1	-1.3	-6.3	-1.0	-9.5	24.2
COCCNC(=S)N(CCc1c(C)[nH]c2ccc(F)cc12)Cc1cccs1	-8.6	20.2*	21.5	-3.1	20.9
CC1(C)N([O-])C(c2ccccc2)=C[N+](=O)C1(C)C	-4.9	-9.7	9.3	-6.3	8.7
Cc1ncc(CO)c(/C=N/NC(=O)c2cc3c(s2)CCCC3)c1O	-12.2	-9.3	-19.5	-6.4	50.1*
COc1cn(-c2ccccc2)nc1C(=O)OCC(=O)Nc1ccc(C)c(C)c1	-8.0	x	-16.7	7.2	5.6
SMILES	CHO parental Ca	GPR7 antagonist	OX1R antag-1	GalR3 antagonist	OX1R antag-2
COc1ccc(Cl)cc1NC(=O)COC(=O)/C=C/c1c(C)nn(C2CCS(=O)(=O)C2)c1Cl (stereo not given)	43.5*	-14.3	32.5	-0.9	56.2
N#CC1=C(N)Nc2ncnn2C1c1ccc([N+](=O)[O-])cc1 (stereo not given)	5.0	-9.2	-30.1	0.9	68.8*
COCCNC(=O)C(c1ccc(F)cc1)N(Cc1ccccc1)C(=O)CCC(=O)Nc1ccccn1 (stereo not given)	-24.6	-15.8	9.7	-1.4	70.0*
CC[C@]1(c2cccc(C)c2)C(=O)N(C(=O)OC)N1C(=O)OC	-9.7	-8.5	-1.9	-4.9	21.4
O=C(O)c1ccc([N+](=O)[O-])cc1	x	x	x	-0.7	x
O=C(O)c1cnc(-c2ccccc2)nc1-c1ccccc1	-8.5	-4.9	2.8	-5.3	61.6*
CCOC(=O)c1c(NC(C)=O)sc2c(OCC(O)CNC(C)(C)C)c(Br)ccc12 (stereo not given)	-16.2	-0.1	-22.3	-4.9	13.1
O=c1[nH]c2cc3c(cc2cc1CN(Cc1ccc2c(c1)OCO2)Cc1nnnn1CC1CCCO1)OCO3 (stereo not given)	-0.2	-2.6	-7.1	-4.8	49.2*
COC(=O)c1c(C)[nH]c(C(=O)C(C)OC(=O)C2CC(=O)N(c3ccc(C)cc3)C2)c1C (stereo not given)	46.1*	x	65.8*	-1.3	6.8
O=C(Nc1ccc(S(=O)(=O)N2CCCC2)cc1)C1CC(=O)N(CCc2ccccc2)C1 (stereo not given)	x	x	x	-3.9	x
Cc1ccc2cccc(NC(=S)NC(=O)c3c(Br)cnn3C)c2n1	-27.4	-6.4	-37.1	-4.0	16.1
CCOc1ccc(NS(=O)(=O)c2ccc(C(=O)N(C)CC(=O)Nc3cccc(OC)c3)cc2)cc1	x	x	x	-2.3	x
O=C(Cc1c[nH]c2ccccc12)Nc1ccc(Nc2cccnc2)c(-c2cc(F)cc(F)c2)c1	x	x	x	-7.6	x
CC(NC(=O)CN1C(=O)c2ccccc2C1=O)c1ccccc1 (stereo not given)	-5.3	1.7	5.0	-8.8	13.1
Cc1ccc(N2C(=O)CC(NNC(=O)Cc3ccc(F)cc3)C2=O)cc1Cl (stereo not given)	-11.5	-4.7	-7.0	-5.2	7.3
CCOC(=O)c1ccc(/C=N/O)[n+](Cc2ccccc2)c1	-0.2	-19.8	-2.2	-8.4	59.9*
S=C(Nc1ccc(Br)cc1)NC1CCCC1	0.0	-7.4	7.4	-2.3	16.6
O=C(/C=C/c1ccc(OCCCF)cc1)Nc1ccnc(-c2ccncc2)n1	30.0	-19.3	21.7	-7.9	84.5*
CC(C)c1ccc(-c2c(C#N)c(N)nc(SCC(=O)N3CCCCCC3)c2C#N)cc1	-0.1	-6.3	-10.1	-0.1	16.5
O=C(Nc1ccc(N2CCOCC2)cc1)c1ccc(Cl)c(S(=O)(=O)N2CCCCC2)c1	-6.4	x	-7.1	-2.5	3.5
COc1cccc(CNC(=O)CCS(=O)(=O)c2cccc3nonc23)c1	-16.4	-10.0	-13.8	-2.3	59.1*
CC(O)C(NS(=O)(=O)c1ccc(Cl)cc1)C(=O)OCC(=O)c1ccc2c(c1)NC(=O)CO2 (stereo not given)	x	x	x	2.1	x
Cc1nn(CCc2n[nH]c(=S)n2-c2cccc(Cl)c2)c(C)c1[N+](=O)[O-]	-9.3	-5.0	-26.2	-4.8	6.4
CC/C(=N\Nc1ccc([N+](=O)[O-])cc1)c1ccccc1	-5.0	-14.8	-37.3	x	53.0*
CC(C)CC(N)c1csc(NC(=O)c2cc(C(C)(C)C)nn2Cc2ccccc2)n1 (stereo not given)	x	x	x	-4.0	x

Screens deposited in PubChem by The Scripps Research Institute Molecular Screening Center.
